Legend:
[1] = target: T1, Thromboxane A2 receptor (Homo sapiens, UniProt P21731)
T1 sequence (P21731 whole entry): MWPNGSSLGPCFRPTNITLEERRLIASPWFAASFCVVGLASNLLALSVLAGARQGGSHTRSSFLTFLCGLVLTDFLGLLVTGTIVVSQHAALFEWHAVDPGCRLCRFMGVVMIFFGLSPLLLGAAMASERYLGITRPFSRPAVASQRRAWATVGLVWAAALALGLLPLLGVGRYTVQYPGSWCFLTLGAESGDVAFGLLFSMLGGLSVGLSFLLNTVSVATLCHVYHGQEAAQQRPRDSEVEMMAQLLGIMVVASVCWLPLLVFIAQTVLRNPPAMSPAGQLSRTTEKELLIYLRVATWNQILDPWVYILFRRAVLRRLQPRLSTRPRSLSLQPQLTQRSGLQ

[2] = target: T1, Thromboxane A2 receptor; assay: Displacement of [3H]SQ-29548 from human prostanoid TP receptor expressed in QBI-HEK 293A cells after 2 hrs by scintillation proximity assay; type: cell-based, HEK293
[3] = target: T2, Thromboxane A2 receptor (Mus musculus, UniProt P30987); assay: Antagonist activity at mouse prostanoid TP receptor expressed in QBI-HEK 293A cells assessed as inhibition of […]-induced increase in inositol monophosphate after 1 hr by time-resolved fluorescence assay; type: functional, cell-based, HEK293
T2 sequence (P30987 whole entry): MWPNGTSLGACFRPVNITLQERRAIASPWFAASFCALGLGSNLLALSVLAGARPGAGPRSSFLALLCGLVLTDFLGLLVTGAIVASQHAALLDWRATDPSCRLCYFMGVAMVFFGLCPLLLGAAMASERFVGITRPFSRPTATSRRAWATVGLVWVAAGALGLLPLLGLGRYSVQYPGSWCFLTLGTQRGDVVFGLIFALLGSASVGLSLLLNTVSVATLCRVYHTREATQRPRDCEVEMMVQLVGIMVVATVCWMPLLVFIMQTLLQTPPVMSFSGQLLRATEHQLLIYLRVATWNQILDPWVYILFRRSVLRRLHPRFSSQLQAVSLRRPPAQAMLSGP
Summary of the method: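 QBI-HEK 293A cells stably transfected with human or mouse TP receptor cDNA, seeded at 10 000 cells/well and grown 16 h at 37 °C. Cells were preincubated 15 min at 37 °C with antagonist at varying concentrations in Hepes-buffered saline containing 50 mM LiCl, pH 7.4. I-BOP was then added at 1.6 nM for 1 h. IP1 was measured by HTRF (Tb anti-IP1 cryptate/D2-IP1, 1 h at 25 °C) as the 665/620 nm ratio.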

[4] = target: T2, Thromboxane A2 receptor; assay: Displacement of [3H]SQ-29548 from mouse prostanoid TP receptor expressed in QBI-HEK 293A cells after 2 hrs by scintillation proximity assay; type: cell-based, HEK293
Summary of the method: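 Membranes from QBI-HEK 293A cells stably expressing mouse TP receptor. Cells were harvested in PBS/1 mM EDTA, homogenized in 20 mM Hepes/1 mM EGTA/0.5 mM DTT with protease inhibitors, spun at 1000g and then 21 000 rpm, and the pellet resuspended in Hepes/EGTA/100 mM NaCl. Antagonist at 10 concentrations, 62.5 μg membrane, 100 μg PVT-WGA SPA beads and 20 nM [3H]SQ29,548 in 50 mM Tris, 4 mM CaCl2, 0.1% ascorbate, pH 7.5, 2 h at 25 °C.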

[5] = Dissociation constant, pKa of the compound by pH metric method; type: physicochemical
[6] = Octanol-phosphate buffer partition coefficient, log P of the compound by pH metric method; type: physicochemical
[7] = Lipophilicity, log D of the compound at pH 7.4 by pH metric method; type: physicochemical; details: buffer
[8] = Solubility of the compound in acetonitrile at 10 uM after 2 hrs by spectrophotometry; type: physicochemical

| IC50 [1] | Kd [2] | Kd [4] | pKa [5] | logP [6] | logD [7] | solubility [8] | Structure (SMILES) | further results |
| --- | --- | --- | --- | --- | --- | --- | --- | --- |
| 64 nM | 331 nM | 19 nM |  |  |  |  | O=S(=O)(NCCc1cccc(CCc2nnn[nH]2)c1)c1ccc(Cl)cc1 | IC50 [3]: 8 nM |
|  |  |  | 4.47 |  |  |  | CC1=C(O)CCC1=O |  |
|  |  |  | 4.33 | 3 | 0.01 | soluble | O=C(O)CCc1ccc(Br)cc1 |  |
|  |  |  | 4.2 |  |  |  | O=C1C=C(O)CC1 |  |
| 15100 nM | > 10000 nM | 10000 nM |  |  |  |  | O=S(=O)(NCCc1cccc(CCCO)c1)c1ccc(Cl)cc1 | IC50 [3]: 1630 nM |
|  | 328 nM | 26 nM |  |  |  |  | CC1=C(O)C(Cc2cccc(CCNS(=O)(=O)c3ccc(Cl)cc3)c2)CC1=O (centres undefined) |  |
|  |  |  | 4.62 | 2.21 | -0.42 | soluble | Brc1ccc(Cc2nn[nH]n2)cc1 |  |
| 377 nM | 359 nM | 17 nM |  |  |  |  | O=c1c(O)c(NCc2cccc(CCNS(=O)(=O)c3ccc(Cl)cc3)c2)c1=O | IC50 [3]: 91 nM |
| > 10000 nM | 11400 nM | 1200 nM |  |  |  |  | O=C1CCC(O)=C1Cc1cccc(CCNS(=O)(=O)c2ccc(Cl)cc2)c1 |  |
|  |  | 26 nM |  |  |  |  | O=C(O)CCc1cccc(CCNS(=O)(=O)c2ccc(Cl)cc2)c1 |  |
|  | 203 nM | 11 nM |  |  |  |  | O=C1C=C(O)C(Cc2cccc(CCNS(=O)(=O)c3ccc(Cl)cc3)c2)C1 (centres undefined) |  |
| > 10000 nM |  |  |  |  |  |  | O=C1CCC(O)=C1CCc1cccc(CCNS(=O)(=O)c2ccc(Cl)cc2)c1 |  |
| > 10000 nM |  |  |  |  |  |  | CC1=C(OCC(C)C)CC(Cc2cccc(CCNS(=O)(=O)c3ccc(Cl)cc3)c2)C1=O (centres undefined) |  |
|  |  |  | 3.96 | 3.02 | -0.42 | soluble | O=C1C=C(O)CC1Cc1ccc(Br)cc1 (centres undefined) |  |
|  |  |  | 4.2 | 3.01 | -0.19 | soluble | O=C1CCC(O)=C1Cc1ccc(Br)cc1 |  |
|  |  |  | 4.24 | 3.28 | 0.11 | soluble | CC1=C(O)CC(Cc2ccc(Br)cc2)C1=O (centres undefined) |  |
